Measured values gathered from unrelated publications.
Lines come from different studies, so protocols differ.
HTR1D: 5-hydroxytryptamine receptor 1D (HTR1D, Homo sapiens, UniProt P28221)

SMILES	target	assay	conditions	quantity	value
CC(C)[C@H](NC(=O)[C@H](CCCNC(=N)N)NC(=O)N[C@@H](Cc1ccccc1)C(=O)O)C(=O)N[C@H](C=O)CCCNC(=N)N	Transmembrane protease serine 2 (TMPRSS2, Homo sapiens, UniProt O15393)	enzyme activity, inhibitor, fluorescence	pH 8	IC50	0.38 µM
CC(C)Cc1ccc([C@H](C)C(=O)O)cc1	Histone acetyltransferase KAT2B (KAT2B, Homo sapiens, UniProt Q92831)	enzyme activity, inhibitor, mobility shift		IC50	~6000 µM
O=C(CCCN1CCN(c2ccccc2)CC1)c1ccc(F)cc1	HTR1D	ligand displacement, radioligand		Ki	0.169 µM
NCCC[C@H](N)C(=O)O	Arginase (Schistosoma mansoni, UniProt Q6WVP6)	enzyme activity, inhibitor, absorbance		Ki	1900 µM
OC12CCCCC1C(c1ccccc1)NCC2 (stereo not shown)	Sodium-dependent serotonin transporter (Slc6a4, Rattus norvegicus, UniProt P31652)	ligand displacement, radioligand		Ki	> 20 µM
C[C@@]1(F)[C@H](O)[C@@H](COP(=O)(O)OP(=O)(O)OP(=O)(O)O)O[C@H]1n1ccc(=O)[nH]c1=O	DNA polymerase subunit gamma-1 (POLG, Homo sapiens, UniProt P54098)	enzyme activity, inhibitor		IC50	> 100 µM
COc1ccccc1N1CCN(Cc2coc3c(Cl)cc(Cl)cc3c2=O)CC1	HTR1D	ligand displacement, radioligand		Ki	2.06 µM
CC[C@H]1NC(=O)[C@@H]2CSC(=N2)[C@H](Cc2ccccc2)N(C)C(=O)[C@@H]2CCCN2C(=O)[C@H](C(C)C)N(C)C(=O)[C@H](Cc2ccccc2)OC(=O)[C@H](C)[C@@H](C)NC(=O)[C@@H]([C@@H](C)O)NC(=O)[C@@H](CC(C)C)N(C)C(=O)[C@@H]2CSC1=N2	Dipeptidyl peptidase 8 (Homo sapiens, UniProt Q6V1X1)	enzyme activity, inhibitor		IC50	6.41 µM
CSCC[C@H](NC(=O)[C@@H]1CCCN1C(=O)CNC(=O)c1ccc2c(c1)C(=O)OC21c2ccc(O)cc2Oc2cc(O)ccc21)C(=O)N[C@@H](CCC(N)=O)C(=O)N[C@H](C(=O)N[C@@H](CO)C(=O)N[C@H](C(=O)N1CCC[C@H]1C(=O)N[C@@H](CCCCN)C(=O)N[C@@H](CC(N)=O)C(=O)NCC(=O)O)[C@@H](C)OP(=O)(O)O)[C@@H](C)O	Serine/threonine-protein kinase PLK2, polo-box (PLK2, Homo sapiens, UniProt Q9NYY3)	binding, FP		Kd	0.0504 µM
C#CCNC(=O)c1cc2ccc(N(CC)CC)cc2oc1=O	Acetylcholinesterase (Ache, Mus musculus, UniProt P21836)	enzyme activity, inhibitor, Ellman	pH 7.6	IC50	1 µM
C[C@H](NC(=O)[C@@H](CCC(=O)O)NC(=O)CN1CCN(CC(=O)O)CCN(CC(=O)O)CCN(CC(=O)O)CC1)C(=O)N[C@@H](Cc1ccc(O)cc1)C(=O)NCC(=O)N[C@@H](Cc1c[nH]c2ccccc12)C(=O)N[C@H](C(=O)N[C@@H](CC(=O)O)C(=O)N[C@@H](Cc1cccc2ccccc12)C(N)=O)c1ccccc1	Gastrin/cholecystokinin type B receptor (Rattus norvegicus, UniProt P30553)	ligand displacement, radioligand		IC50	0.0568 µM
COc1ccc(C(=O)CCN2CCN(c3ccccc3F)CC2)cc1	HTR1D	ligand displacement, radioligand		Ki	0.185 µM
OC(c1ccc(F)cc1)C(F)(F)CCN1CCC(O)(c2ccc(Cl)cc2)CC1 (racemic)	HTR1D	cell-free assay, radioligand		Ki	4.88 µM
C[C@]12CCc3c(ccc4cc(O)ccc34)[C@@H]1CCC2=O	ksi (Comamonas testosteroni, UniProt P00947)	enzyme activity, inhibitor, absorbance		Ki	5 µM
O=C(CCCCCCNC(=O)c1cnc(N(c2ccccc2)c2ccccc2)nc1)NO	ATP-dependent translocase ABCB1 (ABCB1, Homo sapiens, UniProt P08183)	ATPase activity, activator	cell membranes	EC50	~7.5 µM
CCCCCc1cc(O)c2c(c1)OC(C)(CCC=C(C)C)C=C2 (stereo not shown)	Polyunsaturated fatty acid 5-lipoxygenase (ALOX5, Homo sapiens, UniProt P09917)	enzyme activity in cells, inhibitor		IC50	1.5 µM
